ChEMBL document CHEMBL2434829, “Synthesis of new andrographolide derivatives and evaluation of their antidyslipidemic, LDL-oxidation and antioxidant activity” (2013)
Activity calls are given as the source filed them. The rule behind the calls is not given here.

Key:
Rattus norvegicus [1] = test: Antidyslipidemic activity in Charles foster rat assessed as increase in triton WR-1339-reduced post heparin lipolytic activity level in plasma at 100 mg/kg, po after 18 hrs by spectrophotometric analysis relative to triton-treated rat; assay type: functional; parameters: scale not given: the % may be the effect or the level left
Summary of the method: (§1)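 Triton WR-1339 hyperlipidemia in male Charles Foster rats: 400 mg/kg i.p. plus oral dose in gum acacia vehicle, fasted, 6 rats/group. Plasma taken 18 h later from retro-orbital blood. Post-heparin lipolytic activity measured spectrophotometrically as nmol free fatty acids formed/h/ml plasma. Percent change against triton-only rats; mean ± SD.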

Rattus norvegicus [2] = test: Antidyslipidemic activity in Charles foster rat assessed as increase in triton WR-1339-reduced lipoprotein lipase level in liver at 100 mg/kg, po relative to triton-treated rat; assay type: functional, organism-based; parameters: dose 100 mg/kg
Summary of the method: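 Rats given triton WR-1339 (400 mg/kg i.p.) with oral test agent in gum acacia, 6 per group. Liver homogenized 10% w/v in cold 100 mM phosphate buffer pH 7.2 and assayed for total lipoprotein lipase lipolytic activity. Mean ± SD.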

Rattus norvegicus [3] = test: Antidyslipidemic activity in Charles foster rat assessed as decrease in triton WR-1339-induced phospholipid level in plasma at 100 mg/kg, po after 18 hrs relative to triton-treated rat; assay type: functional; parameters: scale not given: the % may be the effect or the level left
Summary of the method: (§2)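 Male adult Charles Foster rats (200–225 g), six per group. Triton WR-1339 400 mg/kg i.p., with test agent given orally at the same time as a gum acacia suspension in water; food withdrawn. Controls received vehicle. At 18 h, retro-orbital EDTA blood taken and centrifuged 2500 × g for 10 min at 4 °C. Plasma diluted 1:3 in saline; TC, PL and TG read enzymatically on an autoanalyzer. Percent change against triton group.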

Rattus norvegicus [4] = test: Antidyslipidemic activity in Charles foster rat assessed as decrease in triton WR-1339-induced total cholesterol level in plasma at 100 mg/kg, po after 18 hrs relative to triton-treated rat; assay type: functional; parameters: scale not given: the % may be the effect or the level left; summary of the method: as §2
Rattus norvegicus [5] = test: Antidyslipidemic activity in Charles foster rat assessed as decrease in triton WR-1339-induced total cholesterol level in plasma at 150 mg/kg, po after 18 hrs relative to triton-treated rat; assay type: functional; parameters: scale not given: the % may be the effect or the level left; summary of the method: as §2
Rattus norvegicus [6] = test: Antidyslipidemic activity in Charles foster rat assessed as increase in triton WR-1339-reduced HDL cholesterol level in plasma at 100 mg/kg, po after 18 hrs by poly anionic precipitation method relative to triton-treated rat; assay type: functional, organism-based; parameters: dose 100 mg/kg
Summary of the method: (§3)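 Male adult Charles Foster rats (200–225 g), 6/group. Triton WR-1339 400 mg/kg i.p.; test agent in gum acacia suspension in water given orally together with triton, diet withdrawn. After 18 h, blood drawn from retro-orbital sinus into EDTA tubes under thiopentone anaesthesia. Plasma split into VLDL, LDL and HDL by polyanionic precipitation, then cholesterol measured. Mean ± SD.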

Rattus norvegicus [7] = test: Antidyslipidemic activity in Charles foster rat assessed as decrease in triton WR-1339-induced phospholipid level in plasma at 25 mg/kg, po after 18 hrs relative to triton-treated rat; assay type: functional; parameters: scale not given: the % may be the effect or the level left; summary of the method: as §2
Rattus norvegicus [8] = test: Antidyslipidemic activity in Charles foster rat assessed as decrease in triton WR-1339-induced triglyceride level in plasma at 100 mg/kg, po after 18 hrs relative to triton-treated rat; assay type: functional; parameters: scale not given: the % may be the effect or the level left; summary of the method: as §2
Rattus norvegicus [9] = test: Antidyslipidemic activity in Charles foster rat assessed as decrease in triton WR-1339-induced phospholipid level in plasma at 150 mg/kg, po after 18 hrs relative to triton-treated rat; assay type: functional; parameters: scale not given: the % may be the effect or the level left; summary of the method: as §2
Rattus norvegicus [10] = test: Antidyslipidemic activity in Charles foster rat assessed as decrease in triton WR-1339-induced phospholipid level in plasma at 50 mg/kg, po after 18 hrs relative to triton-treated rat; assay type: functional; parameters: scale not given: the % may be the effect or the level left; summary of the method: as §2
[11] = Antioxidant activity assessed as decrease in hydroxyl radicals level by measuring formation of malondialdehyde at 200 ug/ml after 90 mins by spectrophotometric analysis relative to control; assay type: functional; parameters: scale not given: the % may be the effect or the level left
Summary of the method: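 Hydroxyl radicals generated without enzyme from deoxyribose 2.8 mM, FeSO4·7H2O 2 mM, sodium ascorbate 2.0 mM and H2O2 2.8 mM in 50 mM KH2PO4 pH 7.4. Compound at 200 µg/mL. Incubated 37 °C for 90 min. Mannitol as standard.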

Rattus norvegicus [12] = test: Antidyslipidemic activity in Charles foster rat assessed as increase in triton WR-1339-reduced post heparin lipolytic activity level in plasma at 200 mg/kg, po after 18 hrs by spectrophotometric analysis relative to triton-treated rat; assay type: functional; parameters: scale not given: the % may be the effect or the level left; summary of the method: as §1
Rattus norvegicus [13] = test: Antidyslipidemic activity in Charles foster rat assessed as decrease in triton WR-1339-induced total cholesterol level in plasma at 25 mg/kg, po after 18 hrs relative to triton-treated rat; assay type: functional; parameters: scale not given: the % may be the effect or the level left; summary of the method: as §2
Rattus norvegicus [14] = test: Antidyslipidemic activity in Charles foster rat assessed as increase in triton WR-1339-reduced post heparin lipolytic activity level in plasma at 50 mg/kg, po after 18 hrs by spectrophotometric analysis relative to triton-treated rat; assay type: functional; parameters: scale not given: the % may be the effect or the level left; summary of the method: as §1
Rattus norvegicus [15] = test: Antidyslipidemic activity in Charles foster rat assessed as decrease in triton WR-1339-induced triglyceride level in plasma at 25 mg/kg, po after 18 hrs relative to triton-treated rat; assay type: functional; parameters: scale not given: the % may be the effect or the level left; summary of the method: as §2
Rattus norvegicus [16] = test: Antidyslipidemic activity in Charles foster rat assessed as increase in triton WR-1339-reduced post heparin lipolytic activity level in plasma at 25 mg/kg, po after 18 hrs by spectrophotometric analysis relative to triton-treated rat; assay type: functional; parameters: scale not given: the % may be the effect or the level left; summary of the method: as §1
Rattus norvegicus [17] = test: Antidyslipidemic activity in Charles foster rat assessed as increase in triton WR-1339-reduced post heparin lipolytic activity level in plasma at 150 mg/kg, po after 18 hrs by spectrophotometric analysis relative to triton-treated rat; assay type: functional; parameters: scale not given: the % may be the effect or the level left; summary of the method: as §1
Rattus norvegicus [18] = test: Antidyslipidemic activity in Charles foster rat assessed as decrease in triton WR-1339-induced VLDL cholesterol level in plasma at 100 mg/kg, po after 18 hrs by poly anionic precipitation method relative to triton-treated rat; assay type: functional, organism-based; parameters: dose 100 mg/kg; summary of the method: as §3
Rattus norvegicus [19] = test: Antidyslipidemic activity in Charles foster rat assessed as decrease in triton WR-1339-induced triglyceride level in plasma at 50 mg/kg, po after 18 hrs relative to triton-treated rat; assay type: functional; parameters: scale not given: the % may be the effect or the level left; summary of the method: as §2
Rattus norvegicus [20] = test: Antidyslipidemic activity in Charles foster rat assessed as decrease in triton WR-1339-induced LDL cholesterol level in plasma at 100 mg/kg, po after 18 hrs by poly anionic precipitation method relative to triton-treated rat; assay type: functional, organism-based; parameters: dose 100 mg/kg; summary of the method: as §3
[21] = Antioxidant activity assessed as reduction of microsomal lipid per-oxidation level by measuring formation of malondialdehyde at 200 ug/ml after 90 mins by spectrophotometric analysis relative to control; assay type: functional; parameters: scale not given: the % may be the effect or the level left
Rattus norvegicus [22] = test: Antidyslipidemic activity in Charles foster rat assessed as decrease in triton WR-1339-induced triglyceride level in plasma at 200 mg/kg, po after 18 hrs relative to triton-treated rat; assay type: functional; parameters: scale not given: the % may be the effect or the level left; summary of the method: as §2
Rattus norvegicus [23] = test: Antidyslipidemic activity in Charles foster rat assessed as decrease in triton WR-1339-induced total cholesterol level in plasma at 200 mg/kg, po after 18 hrs relative to triton-treated rat; assay type: functional; parameters: scale not given: the % may be the effect or the level left; summary of the method: as §2
Rattus norvegicus [24] = test: Antidyslipidemic activity in Charles foster rat assessed as decrease in triton WR-1339-induced phospholipid level in plasma at 200 mg/kg, po after 18 hrs relative to triton-treated rat; assay type: functional; parameters: scale not given: the % may be the effect or the level left; summary of the method: as §2
[25] = Antioxidant activity assessed as reduction of LDL-oxidation at 200 ug/ml after 1 hr by TBARS assay in presence of Cu 2+ relative to control; assay type: functional; parameters: scale not given: the % may be the effect or the level left; settings: in the assay text read “after 16 hr” for “after 1 hr”
Summary of the method: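 LDL obtained by ultracentrifugation of serum from overnight-fasted normolipemic donors, dialyzed against 150 mM NaCl with 0.02% EDTA under N2, purity checked by PAGE. LDL 0.71 mg with CuCl2·2H2O 10 µM, compound at 200 µg/mL, in 50 mM PBS pH 7.4 for 16 h at 37 °C. Lipid peroxides read as TBARS after heating with SDS, acetic acid and 0.8% TBA for 1 h in boiling water.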

[26] = Antioxidant activity assessed as decrease in superoxide anions level by measuring formation of formazone at 200 ug/ml after 30 mins by spectrophotometric analysis relative to control; assay type: functional; parameters: scale not given: the % may be the effect or the level left
Summary of the method: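 Superoxide made enzymatically with xanthine ([…]), xanthine oxidase (0.04 U) and nitroblue tetrazolium (320 µM) in 100 mM phosphate buffer pH 8.2. Compound at 200 µg/mL, sonicated in buffer. Incubated 37 °C for 30 min, stopped with glacial acetic acid, formazan read spectrophotometrically. Allopurinol as standard.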

Rattus norvegicus [27] = test: Antidyslipidemic activity in Charles foster rat assessed as decrease in triton WR-1339-induced triglyceride level in plasma at 150 mg/kg, po after 18 hrs relative to triton-treated rat; assay type: functional; parameters: scale not given: the % may be the effect or the level left; summary of the method: as §2
Rattus norvegicus [28] = test: Antidyslipidemic activity in Charles foster rat assessed as decrease in triton WR-1339-induced total cholesterol level in plasma at 50 mg/kg, po after 18 hrs relative to triton-treated rat; assay type: functional; parameters: scale not given: the % may be the effect or the level left; summary of the method: as §2

For `C=C1CC[C@@H]2[C@](C)(CO)[C@H](O)CC[C@@]2(C)[C@@H]1C/C=C1/C(=O)OC[C@H]1O` [ANDROGRAPHOLIDE], the Activity (Rattus norvegicus [1]) was 16%, the Activity (Rattus norvegicus [2]) was “Active” and the Activity (Rattus norvegicus [3]) was 26%. For the same compound, the Activity (Rattus norvegicus [4]) was 27%, the Activity (Rattus norvegicus [5]) was 29% and the Activity (Rattus norvegicus [6]) was “Active”. It also gave an Activity (Rattus norvegicus [7]) of 12%, an Activity (Rattus norvegicus [8]) of 28% and an Activity (Rattus norvegicus [9]) of 29%. It also gave an Activity (Rattus norvegicus [10]) of 20%, an Activity [11] of 36% and an Activity (Rattus norvegicus [12]) of 18%. The Activity (Rattus norvegicus [13]) was 14%, the Activity (Rattus norvegicus [14]) was 13% and the Activity (Rattus norvegicus [15]) was 15%. The Activity (Rattus norvegicus [16]) was 10%, the Activity (Rattus norvegicus [17]) was 18% and the Activity (Rattus norvegicus [18]) was “Active”. For the same compound, the Activity (Rattus norvegicus [19]) was 21%, the Activity (Rattus norvegicus [20]) was “Active” and the Activity [21] was 38%. For the same compound, the Activity (Rattus norvegicus [22]) was 30%, the Activity (Rattus norvegicus [23]) was 29% and the Activity (Rattus norvegicus [24]) was 30%. The Activity [25] was 45%, the Activity [26] was 33% and the Activity (Rattus norvegicus [27]) was 30%. The Activity (Rattus norvegicus [28]) was 21%.

With `C=C1CC[C@@H]2[C@](C)(COS(=O)(=O)c3ccc(C)cc3)[C@H](O)CC[C@@]2(C)[C@@H]1C/C=C1/C(=O)OC[C@H]1O` the Activity (Rattus norvegicus [1]) was 18%, the Activity (Rattus norvegicus [2]) was “Active” and the Activity (Rattus norvegicus [3]) was 37%. The Activity (Rattus norvegicus [4]) was 33%, the Activity (Rattus norvegicus [5]) was 34% and the Activity (Rattus norvegicus [6]) was “Active”. For the same compound, the Activity (Rattus norvegicus [7]) was 15%, the Activity (Rattus norvegicus [8]) was 35% and the Activity (Rattus norvegicus [9]) was 39%. For the same compound, the Activity (Rattus norvegicus [10]) was 22%, the Activity [11] was 46% and the Activity (Rattus norvegicus [12]) was 18%. For the same compound, the Activity (Rattus norvegicus [13]) was 16%, the Activity (Rattus norvegicus [14]) was 13% and the Activity (Rattus norvegicus [15]) was 14%. The Activity (Rattus norvegicus [16]) was 10%, the Activity (Rattus norvegicus [17]) was 18% and the Activity (Rattus norvegicus [18]) was “Active”. For the same compound, the Activity (Rattus norvegicus [19]) was 20%, the Activity (Rattus norvegicus [20]) was “Active” and the Activity [21] was 40%. It also gave an Activity (Rattus norvegicus [22]) of 37%, an Activity (Rattus norvegicus [23]) of 34% and an Activity (Rattus norvegicus [24]) of 40%. The Activity [25] was 55%, the Activity [26] was 41% and the Activity (Rattus norvegicus [27]) was 37%. It also gave an Activity (Rattus norvegicus [28]) of 22%.
